Results of several laboratories.
Lines come from different studies, so protocols differ.
Target: Death-associated protein kinase 2 (DAPK2, Homo sapiens, UniProt Q9UIK4)

Structure (SMILES)	test	setting	measurement	value
Cc1sc(C(=O)NC2COC2)cc1-n1cc(NC(=O)Nc2c(F)cccc2Cl)cn1	enzyme activity, inhibitor	10 µM	remaining activity	99.5%
COc1cc(Cl)c(C(=O)N[C@@H](CN[C@H]2CC[C@@H](N)CC2)Cc2ccc(C#N)cc2)cc1-c1ccc(CN[C@H](C)c2ccc(C)cc2)o1	enzyme activity, inhibitor	1 µM	remaining activity	123%
Cc1nc(C2CCN(C(=O)c3ccc(OC(F)(F)F)cc3N)CC2)c2ncc(N3CCN(C)CC3)cc2n1	cell-free assay, competition with immobilised ligand	1 µM	remaining binding	100%
Cc1cc(NC(=O)c2cccc3cc(-c4cccc5[nH]nc(N)c45)ccc23)ccc1F	enzyme activity, inhibitor	0.1 µM	activity vs control	96%
O=C(Nc1ccc(Oc2ccc(F)cc2)cc1)N1CCc2ncccc2[C@H]1c1ccc(F)cc1	cell-free assay, competition with immobilised ligand	1 µM	remaining binding	100%
Cc1ccc(Nc2nccc(N(C)c3ccc4c(C)n(C)nc4c3)n2)cc1S(N)(=O)=O	enzyme activity, inhibitor	0.3 µM	inhibition	1%
CCCOc1ccc(OC)c(F)c1C(=O)c1ccc(C(=O)N[C@@H]2CNC[C@H]2NC(=O)c2ccc3[nH]ncc3c2)cc1	enzyme activity, inhibitor	10 µM	remaining activity	84%
Cc1ccc(C(=O)Nc2ccc(CN3CCN(C)CC3)c(C(F)(F)F)c2)cc1C#Cc1cnc2cccnn12	enzyme activity, inhibitor	23.5 nM	remaining activity	100%
CC(C)(O)c1cncc(-c2nc3ccc(F)cc3n2C2CC2)c1	cell-free assay, competition with immobilised ligand	1 µM	remaining binding	100%
N#CCCc1ccc2c(c1)-c1[nH]c3ccc([N+](=O)[O-])cc3c1CC(=O)N2	cell-free assay	0.5 µM	remaining signal	96.5%
CNC(=O)c1cc(Oc2ccc(NC(=O)Nc3ccc(Cl)c(C(F)(F)F)c3)cc2)ccn1	enzyme activity, inhibitor	0.3 µM	inhibition	5%
Nc1ncnc2occ(-c3ccc(NC(=O)Nc4cc(C(F)(F)F)ccc4F)cc3)c12	cell-free assay, inhibitor	20 µM	remaining signal	25%
COc1cc(-c2cn(C3CCc4c(F)cccc4N(CC(F)(F)F)C3=O)nn2)ccc1-n1cnc(C)c1 (stereo not shown)	cell-free assay, competition with immobilised ligand	1 µM	remaining binding	100%
Cc1cnc(NC2CCOCC2)nc1-n1cnc(C(=O)NC(CN)c2cc(F)cc(Cl)c2)c1 (stereo not shown)	enzyme activity, inhibitor, radiometric	1 µM	remaining activity	108%
CC(C)(C)c1nc2c(s1)c1nc(N)ncc1c1ccc(NS(=O)(=O)c3c(F)cccc3F)c(F)c12	enzyme activity, inhibitor, radiometric	1 µM	remaining activity	81%
CS(=O)(=O)NCC[C@H](NC(=O)c1cncc2c1cnn2-c1ccc(F)cc1)c1ccnc(S(C)(=O)=O)c1	cell-free assay, competition with immobilised ligand	1 µM	remaining binding	100%
